Results collected from several papers.
Lines come from different studies, so protocols differ. Converted amounts (≈) assume the structure as drawn.

| SMILES | target or system | assay | test system | setting | measurement | result |
| --- | --- | --- | --- | --- | --- | --- |
| CC(C)(C(=O)N1CCC2(CC1)OCC(CN1CCCCS1(=O)=O)O2)c1ccccc1 (centres unmarked) | Chikungunya virus | viral replication, inhibitor |  | 40 µM | inhibition | < 50% |
| O=C(Nc1ccc(Cl)cc1)Nc1cccc(-c2cn(Cc3ccc(Br)cc3)nn2)c1 | MCF7 | cell growth or viability, CCK-8 |  | 50 µM, 48 h | viability | 96.5% |
| O=C(NCc1ccc(F)cc1)c1cn(Cc2ccc(F)cc2)c2ccc(Oc3ccccc3)cc2c1=O | MCF7 | cell growth or viability, MTT |  | 24 h | IC50 | > 500 µM |
| S=c1[nH]nc(NCNc2n[nH]c(=S)s2)s1 | Xanthomonas oryzae | microbial growth |  |  | EC50 | 16 µg/mL (≈ 57.5 µM) |
| CC(C)C[C@@H](NC(=O)[C@H](C)NC(=O)CNC(=O)[C@@H](NC=O)C(C)C)C(=O)N[C@@H](C)C(=O)N[C@@H](C(=O)N[C@H](C(=O)N[C@@H](C(=O)N[C@@H](Cc1c[nH]c2ccccc12)C(=O)N[C@H](CC(C)C)C(=O)N[C@@H](Cc1cc2ccccc2[nH]1)C(=O)N[C@H](CC(C)C)C(=O)N[C@@H](Cc1c[nH]c2ccccc12)C(=O)N[C@H](CC(C)C)C(=O)N[C@@H](Cc1c[nH]c2ccccc12)C(=O)NCCO)C(C)C)C(C)C)C(C)C | MCF7 | cell growth or viability, SRB |  | 48 h | GI50 | 0.0233 µM |
| O=c1cc(CSc2ccc(N=Cc3ccc(O)cc3)cc2)occ1O |  | DPPH scavenging, absorbance |  | 30 min | IC50 | 8.85 µM |
| O=c1c2ccccc2[se]n1-c1ccccc1 | Chikungunya virus | viral replication | Vero | 24 h | IC50 | 2.02 µM |
| O=c1cc(CSc2ccc(N=Cc3ccccc3[N+](=O)[O-])cc2)occ1O |  | DPPH scavenging, absorbance |  | 30 min | IC50 | 14.3 µM |
| O=C(NCc1ccc(C(F)(F)F)cc1)c1cn(Cc2ccc(F)cc2)c2ccc(Oc3ccccc3)cc2c1=O | MCF7 | cell growth or viability, MTT |  | 24 h | IC50 | 109 µM |
| O=c1cc(CSc2ccc(N=Cc3ccccc3C(F)(F)F)cc2)occ1O |  | DPPH scavenging, absorbance |  | 30 min | IC50 | 36.2 µM |
| O=C(NCc1ccc(F)cc1)c1cn(Cc2ccc(C(F)(F)F)cc2)c2ccc(Oc3ccccc3)cc2c1=O | MCF7 | cell growth or viability, MTT |  |  | IC50 | < 12 µM |
| Cc1cccc(C=Nc2ccc(SCc3cc(=O)c(O)co3)cc2)c1 |  | DPPH scavenging, absorbance |  | 30 min | IC50 | 26.7 µM |
| O=C(N1CCC2(CC1)OCC(CN1CCCCS1(=O)=O)O2)C1(c2ccc(Cl)cc2)CCCC1 (centres unmarked) | Chikungunya virus | viral replication, inhibitor |  | 40 µM | inhibition | 55% |
| O=C(NCc1ccccc1)c1cn(Cc2ccc(C(F)(F)F)cc2)c2ccc(Oc3ccccc3)cc2c1=O | MCF7 | cell growth or viability, MTT |  | 48 h | IC50 | 6.43 µM |
| COc1ccc(C=Nc2ccc(SCc3cc(=O)c(O)co3)cc2)cc1 |  | DPPH scavenging, absorbance |  | 30 min | IC50 | 15.6 µM |
| Cc1ccc(CNC(=O)c2cn(Cc3ccc(Cl)cc3)c3ccc(Oc4ccccc4)cc3c2=O)cc1 | MCF7 | cell growth or viability, MTT |  | 48 h | IC50 | 105 µM |
| CC[C@H](C)C[C@H](C)CCCCCCCCC(=O)N[C@H]1C[C@@H](O)[C@@H](NCCN)NC(=O)[C@@H]2[C@@H](O)CCN2C(=O)[C@H]([C@H](O)CCN)NC(=O)[C@H]([C@H](O)[C@@H](O)c2ccc(O)cc2)NC(=O)[C@@H]2C[C@@H](O)CN2C(=O)[C@H]([C@@H](C)O)NC1=O | Candidozyma auris | microbial killing, broth dilution |  | 48 h | MFC | 8 µg/mL (≈ 7.32 µM) |
